SUMO1-SIM PPI = modulators of SUMO1 protein-protein interactions, primary screen, biochemical, uHTS; inhibition, % at 20 µM; Small ubiquitin-related modifier 1 (Homo sapiens), P63165; AID 602429, 2012; 360,000 tested, 0.33% active; SUMO1 binding to a labelled peptide, TR-FRET, 1 h; in the data active means inhibition above about 37%
Target sequence (P63165 whole entry, looked up): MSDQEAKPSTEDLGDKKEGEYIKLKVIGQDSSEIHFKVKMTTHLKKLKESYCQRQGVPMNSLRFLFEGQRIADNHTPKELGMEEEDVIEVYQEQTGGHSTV
DNMT1 block = human DNMT1 methyltransferase inhibitors, primary screen, biochemical, molecular beacon, fluorescence, HinP1I cleavage, uHTS | 360,000 tested, 0.83% active | DNA (cytosine-5)-methyltransferase 1 (Homo sapiens), P26358 | inhibition (reported as % activation of signal), % at 10 µM | AID 588458, 2011; in the data active means inhibition above about 50%
SUMO HTRF inh = inhibitors of in vitro SUMOylation cascade, primary screen, biochemical, HTRF, uHTS | AID 2006, 2009 | SUMO-conjugating enzyme UBC9 (Homo sapiens), P63279 | 290,000 tested, 0.36% active | HTRF SUMOylation assay, SAE1/SAE2 + UBC9 | inhibition, % at 35 µM; in the data active means inhibition above about 50%, passing the limit was not always enough
Target sequence (P63279 whole entry, looked up): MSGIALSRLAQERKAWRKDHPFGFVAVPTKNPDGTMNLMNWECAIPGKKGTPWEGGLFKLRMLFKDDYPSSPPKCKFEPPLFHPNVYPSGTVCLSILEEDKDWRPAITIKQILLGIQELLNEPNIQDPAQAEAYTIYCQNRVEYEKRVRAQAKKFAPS
STEP block = STEP phosphatase inhibitors, primary screen, biochemical, fluorescence intensity, uHTS. Tyrosine-protein phosphatase non-receptor type 5 (Homo sapiens), P54829. AID 588621, 2011. recombinant STEP, OMFP fluorogenic substrate. 360,000 tested, 0.25% active. inhibition, % at 20 µM;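 active means inhibition at 20 µM, scaled per plate between control wells, above about 37%, limit read from the data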;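 further: 0% = DMSO with enzyme and substrate and 100% = substrate only without enzyme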
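Assay system: isolated STEP enzyme. Buffer or medium: pH 6.0 Bis-Tris with DTT and Tween 20. Also added: fluorogenic phosphatase substrate OMFP at 25 µM final. Dosing: 20 µM, 1% DMSO. Timing: 20 min reaction, room temperature, in the dark. Measured by: fluorescence intensity, excitation 480 nm, emission 540 nm. Evaluation: normalized % inhibition.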
Scp1 inh = Scp-1 phosphatase inhibitors, primary screen, biochemical, colorimetric, uHTS. Carboxy-terminal domain RNA polymerase II polypeptide A small phosphatase 1 (Homo …. Recombinant Scp1, phosphopeptide, malachite green phosphate absorbance. inhibition, % at 20 µM. 340,000 tested, 0.88% active;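 active means inhibition above about 50% at 20 µM, limit read from the data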;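 further: plate controls were DMSO wells with enzyme for no effect and wells lacking enzyme for full effect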
Target sequence (Q9GZU7 76-261 limits assumed): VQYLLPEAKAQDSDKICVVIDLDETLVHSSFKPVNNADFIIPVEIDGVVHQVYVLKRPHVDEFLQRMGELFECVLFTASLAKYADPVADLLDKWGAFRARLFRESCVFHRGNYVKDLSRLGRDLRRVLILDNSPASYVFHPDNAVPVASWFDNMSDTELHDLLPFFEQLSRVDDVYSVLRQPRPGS
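Assay system: SCP-1 catalytic fragment, aa 76-261 | Buffer or medium: Tris acetate buffer pH 5.5 with MgCl2 and Tween-20 | Compound: One concentration, 20 µM, with 1.0% DMSO | Also added: Phospho 17-mer peptide substrate | Signal: Absorbance at 630 nm | Incubation: 45 min enzyme reaction at room temperature | Measure: % inhibition of SCP-1 phosphate liberation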
LMPTP inh = LMPTP phosphatase inhibitors, primary screen, biochemical, fluorescence intensity, uHTS. AID 651560, 2012. 360,000 tested, 0.22% active. Low molecular weight phosphotyrosine protein phosphatase (Homo sapiens), P24666. recombinant LMPTP-A, OMFP fluorogenic substrate. inhibition, % at 20 µM;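 active means compounds that cut the enzyme signal by at least half of the control window in the single-dose screen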;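 further: plate controls were DMSO wells with enzyme plus substrate for no effect and substrate without enzyme for full effect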
Target sequence (P24666 whole entry, looked up): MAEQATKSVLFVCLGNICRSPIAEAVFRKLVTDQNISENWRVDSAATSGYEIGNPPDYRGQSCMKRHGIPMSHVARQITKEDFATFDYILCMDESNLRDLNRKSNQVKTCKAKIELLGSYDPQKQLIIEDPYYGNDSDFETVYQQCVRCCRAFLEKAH
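Material: LMPTP-A; amount: 0.625 nM enzyme; doses: single 20 µM dose; times: reaction 50 min, room temperature, dark; technique: fluorescence intensity of OMFP turnover product; benchmarks: no-enzyme and uninhibited controls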
DNMT1 confirm = DNMT1 methyltransferase inhibitor retest, confirmation, biochemical, molecular beacon, fluorescence, single concentration; 2,300 tested, 8% active; DNMT1 molecular beacon HinP1I cleavage; inhibition, % at 10 µM; AID 602385, 2012; shares compounds with DNMT1 block;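 active means average inhibition of at least 30% in the single-concentration confirmation test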
Beacon interf = beacon fluorescence artifact counter-screen; shares compounds with DNMT1 block; DNMT1 molecular beacon spectral interference counterscreen, fluorescence 485/520; activation (fluorescence interference), % at 10 µM; 2,300 tested, 1% active; AID 602387;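 active means activation of at least 30% at 10 µM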;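 further: DNMT1 catalytic domain with a HinP1I cleavage step and a FAM/dabcyl DNA beacon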
The depositor's hits bear a star. Compounds with a hit are over-represented: about 1.9% of the library has one in this group of screens.

Results for Cc1cc(C(C)C)n2c(nc3ccccc32)c1C#N ?
SUMO HTRF inh: 14.2

What do the screens show for `Cc1ccc(NC(=O)CN2C(=O)S/C(=C\c3ccc(C(=O)O)cc3)C2=O)cc1`?
SUMO1-SIM PPI: -22.5; DNMT1 block: 46.2; SUMO HTRF inh: -2.7; STEP block: 1.2; Scp1 inh: 26.3; LMPTP inh: -0.1

What do the screens show for `COc1ccc(S(=O)(=O)/N=C2/NC(=O)/C(=C/c3ccco3)S2)cc1`?
SUMO1-SIM PPI: 25.0; DNMT1 block: 64.2*; SUMO HTRF inh: 40.2; STEP block: 3.7; Scp1 inh: 19.6; LMPTP inh: 0.6; DNMT1 confirm: 0.0; Beacon interf: -1.1

How did COc1ccc(N2C(=O)CC(N3CCN(S(=O)(=O)c4c(C)cc(C)cc4C)CC3)C2=O)cc1 (stereo not drawn) do in these assays?
SUMO1-SIM PPI: -3.6; DNMT1 block: -4.7; STEP block: 0.6; Scp1 inh: -2.4; LMPTP inh: 0.8

How did COC(=O)C(C)Sc1n[nH]c(=S)s1 (stereo not drawn) do in these assays?
SUMO1-SIM PPI: 1.5; DNMT1 block: -2.5; SUMO HTRF inh: 8.5; STEP block: -1.3; Scp1 inh: 3.0; LMPTP inh: -0.3

Results for COc1ccc2nc(C)cc(SCC(=O)N/N=C/c3cccc4ccccc34)c2c1 ?
SUMO1-SIM PPI: 0.7; DNMT1 block: 53.2*; SUMO HTRF inh: -3.2; STEP block: 2.8; Scp1 inh: -10.7; LMPTP inh: 26.4; DNMT1 confirm: 3.0; Beacon interf: -2.9

How did O=C(C[C@H]1C/C=C\C[C@@H](Cc2ccc(F)cc2)C(=O)O[C@H](c2ccccc2)CNC1=O)N[C@@H](CO)Cc1ccccc1 do in these assays?
SUMO1-SIM PPI: 0.5; DNMT1 block: 85.0*; STEP block: 0.5; Scp1 inh: -0.2; LMPTP inh: 0.5; DNMT1 confirm: -0.1; Beacon interf: -6.4

What do the screens show for `O=[N+]([O-])c1ccc(/C=N/NC(=S)Nc2ccc(Cl)cc2Cl)s1`?
SUMO1-SIM PPI: 8.7; DNMT1 block: 59.8*; SUMO HTRF inh: 35.4; STEP block: 4.3; Scp1 inh: 11.8; LMPTP inh: 12.7; DNMT1 confirm: 4.9; Beacon interf: -3.2

How did N#CC(C(=O)Nc1ccc(Cl)c(Cl)c1)=C1Nc2ccccc2N1 do in these assays?
SUMO1-SIM PPI: 3.9; DNMT1 block: 65.1*; SUMO HTRF inh: 25.2; STEP block: -1.8; Scp1 inh: 0.5; LMPTP inh: 0.5; DNMT1 confirm: 0.9; Beacon interf: 1.9

How did O=S(OCCN1CCCC1)C(c1ccccc1)c1ccccc1 (stereo not drawn) do in these assays?
SUMO1-SIM PPI: -5.0; DNMT1 block: 0.0; STEP block: -0.5; Scp1 inh: -1.8; LMPTP inh: 0.3

How did O=C(CCCCCn1c(=S)[nH]c2cc3c(cc2c1=O)OCO3)N1CCN(c2ccccc2)CC1 do in these assays?
SUMO1-SIM PPI: 1.0; DNMT1 block: 65.7*; SUMO HTRF inh: 4.5; STEP block: 4.0; Scp1 inh: -6.2; LMPTP inh: 1.5; DNMT1 confirm: -1.5; Beacon interf: -5.9

Results for CC(=O)c1ccc(N2CCN(C(=O)Cc3n[nH]c(=O)c4ccccc34)CC2)cc1 ?
SUMO1-SIM PPI: 0.4; DNMT1 block: 66.0*; SUMO HTRF inh: 1.6; STEP block: -1.1; Scp1 inh: -3.5; LMPTP inh: 0.2; DNMT1 confirm: 1.1; Beacon interf: 1.2

How did CCCCN1C(=O)/C(=C2\SC(N3CCCCC3)=NC2=O)c2ccccc21 do in these assays?
SUMO1-SIM PPI: -26.3; DNMT1 block: -0.6; SUMO HTRF inh: -7.0; STEP block: 5.5; Scp1 inh: -14.3; LMPTP inh: 4.3

What do the screens show for `CCOC(=O)c1c(C)[nH]c(C)c1C(=O)CSc1nc2ccccc2n1CCC#N`?
SUMO1-SIM PPI: 3.5; DNMT1 block: 5.0; SUMO HTRF inh: 12.5; STEP block: 14.4; Scp1 inh: -3.9; LMPTP inh: -0.4

Results for COc1ccc(Nc2ccc(Nc3ccc(OC)cc3)nn2)cc1 ?
SUMO1-SIM PPI: -7.0; DNMT1 block: -6.2; SUMO HTRF inh: 2.4; STEP block: -0.5; Scp1 inh: 2.9; LMPTP inh: 0.8

What do the screens show for `O=C(N/N=C/c1ccccc1)c1n[nH]c2c1CCCC2`?
SUMO1-SIM PPI: -4.5; DNMT1 block: -1.2; SUMO HTRF inh: 13.8; STEP block: 0.5; Scp1 inh: 6.7; LMPTP inh: 0.7

What do the screens show for `Cc1ccc(OCC(=O)Nc2nnc(S(=O)(=O)N3CCCCCC3)s2)cc1`?
SUMO1-SIM PPI: 6.4; DNMT1 block: 7.1; SUMO HTRF inh: 14.0; STEP block: 2.0; Scp1 inh: -3.4; LMPTP inh: -0.7

Results for CCOc1ccccc1-n1nnnc1SCC(=O)NC(=O)NCc1ccco1 ?
SUMO1-SIM PPI: 4.9; DNMT1 block: 59.6*; SUMO HTRF inh: 11.1; STEP block: -15.1; Scp1 inh: 48.2; LMPTP inh: 10.9; DNMT1 confirm: 1.4; Beacon interf: 5.2

How did O=C(OCCc1cc2ccccc2c(=O)o1)c1ccc2c(c1)OCO2 do in these assays?
SUMO1-SIM PPI: 8.3; DNMT1 block: 70.7*; STEP block: 0.9; Scp1 inh: -4.4; LMPTP inh: 16.6; DNMT1 confirm: 1.4; Beacon interf: 1.0

How did O=C(CSc1nnc(-c2ccco2)o1)c1ccc[nH]1 do in these assays?
SUMO1-SIM PPI: 18.0; DNMT1 block: 55.0*; SUMO HTRF inh: 41.0; STEP block: 0.7; Scp1 inh: 39.9; LMPTP inh: 52.7*; DNMT1 confirm: 6.2; Beacon interf: 3.4

Results for CC(C)CCN1NC2(CCCC(C)C2)NC1=S (stereo not drawn) ?
SUMO1-SIM PPI: -0.8; DNMT1 block: 0.4; SUMO HTRF inh: -0.8; STEP block: -0.8; Scp1 inh: 2.7; LMPTP inh: 0.1
